Holding throughout (format): ADME, organism-based
Data set [1] is described as follows: Half life in Sprague-Dawley rat at 1 mg/kg, iv. Set-up: dose 1 mg/kg, route intravenous. As to conditions: in vivo. The method, boiled down:
(§1)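 SD rat pharmacokinetics: 1 mg/kg iv and 2 mg/kg po. Plasma clearance and Vd were determined. Half-life came from the iv arm.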

The nature of data set [2]: Plasma clearance in Sprague-Dawley rat at 1 mg/kg, iv and 2 mg/kg, po. A digest of the protocol:
as §1

Data set [3] is described as follows: Plasma concentration in Sprague-Dawley rat at 100 mg/kg, po after 6 hrs. Set-up: dose 100 mg/kg, route oral. A digest of the protocol: (§2)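 SD rats given a single 100 mg/kg oral dose, n=5. Plasma and whole brain were taken 6 h later. Drug concentrations were measured in both, the brain-to-plasma ratio was derived from them, and whole-brain Aβ42 was reported as percent change.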

The test system of the next data set is Rattus norvegicus. The data set can be described thus: Dose normalized AUC (0 to 24 hrs) in Sprague-Dawley rat at 2 mg/kg, po. The note with it: in vivo. Also on record: dose 2 mg/kg, route oral. A digest of the protocol:
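Sprague–Dawley rats dosed orally at 2 mg/kg, alongside a separate 1 mg/kg iv arm. Plasma exposure was followed over 0–24 h after the oral dose. AUC was normalized to dose and expressed as μM h kg/mg.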

A short description of data set [4]: Ratio of drug level in brain to plasma in Sprague-Dawley rat at 100 mg/kg, po after 6 hrs. Set-up: dose 100 mg/kg, route oral. As to conditions: read-out: BPR. The method, boiled down: as §2
Data set [5] can be described thus: Drug level in Sprague-Dawley rat brain at 100 mg/kg, po after 6 hrs. Also on record: dose 100 mg/kg, route oral. As to conditions: read-out: Drug uptake. The method, boiled down: as §2
Data set [6] is described as follows: Oral bioavailability in Sprague-Dawley rat at 2 mg/kg. The note with it: in vivo. A digest of the protocol: as §1
Data set [7] is described as follows: Volume of distribution at steady state in Sprague-Dawley rat at 1 mg/kg, iv and 2 mg/kg, po. The note with it: in vivo, read-out: Vdss. A digest of the protocol: as §1
Data set [8] is described as follows: Plasma concentration in Sprague-Dawley rat at 60 mg/kg, po after 6 hrs. Set-up: dose 60 mg/kg, route oral. A digest of the protocol: (§3)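 Single 60 mg/kg oral dose in SD rats. Plasma and brain drug exposure and central Aβ42 were assessed 6 h post-dose.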
Data set [9] can be described thus: Drug level in Sprague-Dawley rat brain at 60 mg/kg, po after 6 hrs. As to conditions: read-out: Drug uptake. Set-up: dose 60 mg/kg, route oral. The method, boiled down: as §3

Two molecules from ChEMBL document CHEMBL1817592, “Triazoles as γ-secretase modulators” (Bioorg Med Chem Lett, 2011) can be followed below.

Each structure is given as a SMILES string.

The molecule `COc1cc(-c2cn(Cc3ccc(C(C)(C)C)cc3)nn2)ccc1-n1cnc(C)c1` had a half-life in [1] of 7.7 h. This molecule came in with a clearance in data set [2] of 24 mL/min/kg. Further, the concentration at 6 h in data set [3] is 47 µM; in [5] it was 56 µM. The molecule also gave an AUC/dose in the data set with Rattus norvegicus of 1.4 µM·kg·h/mg. Besides, the Kp at 6 h in data set [4] was found to be 1.2. For the same molecule, the bioavailability in [6] amounted to 41%. For the same molecule, the Vd in data set [7] was found to be 7.1 L/kg.

Consider `COc1cc(-c2cn(Cc3ccc(-c4nc5ccccc5o4)cc3)nn2)ccc1-n1cnc(C)c1`, for which the concentration at 6 h in [8] stood at 40 µM; in [9] it was 9.4 µM. Moreover, the half-life in data set [1] is 5.4 h. In data set [2], this molecule yielded a clearance of 13.7 mL/min/kg. In the data set with Rattus norvegicus, this molecule gave an AUC/dose of 2.6 µM·kg·h/mg. The bioavailability in data set [6] was found to be 49%. Besides, the Vd in data set [7] was determined as 2.8 L/kg.

What is called half-life is the time in which the quantity being followed falls by half. A lower half-life goes with fast loss. By bioavailability is commonly meant the share of a dose that reaches the circulation, judged against a reference dose that is usually intravenous.
